Assay results published in ChEMBL document CHEMBL4725473, “A Chemical Probe for the Methyl Transferase PRMT5 with a Novel Binding Mode” (ACS Med Chem Lett, 2020).
One block for each molecule: values may come before it. Active and inactive are the calls of the source. The rule behind the calls is not given here.

Experiments:
[1] = molecular target: T1, PRMT5/MEP50 complex (Homo sapiens) (UniProt O14744+Q9BQA1); assay: (§1) Competitive inhibition of full-length human N-terminal FLAG-tagged PRMT5/full length N-terminal His6-tagged MEP50 (unknown origin) expressed in baculovirus infected Sf9 insect cells assessed as reduction of S-adenosyl-L-homocysteine formation using varying concentrations of human recombinant histone H2A (1 to 130 residues) and S-adenosyl-L-methionine as substrate after 80 mins by rapidfire mass spectrometry analysis
[2] = molecular target: T2, PRMT5/MEP50 complex (Homo sapiens, UniProt O14744); assay: as §1, with “Inhibition” for “Competitive inhibition”, “using” for “using varying concentrations of”, “60” for “80”
T2 sequence (O14744 whole entry): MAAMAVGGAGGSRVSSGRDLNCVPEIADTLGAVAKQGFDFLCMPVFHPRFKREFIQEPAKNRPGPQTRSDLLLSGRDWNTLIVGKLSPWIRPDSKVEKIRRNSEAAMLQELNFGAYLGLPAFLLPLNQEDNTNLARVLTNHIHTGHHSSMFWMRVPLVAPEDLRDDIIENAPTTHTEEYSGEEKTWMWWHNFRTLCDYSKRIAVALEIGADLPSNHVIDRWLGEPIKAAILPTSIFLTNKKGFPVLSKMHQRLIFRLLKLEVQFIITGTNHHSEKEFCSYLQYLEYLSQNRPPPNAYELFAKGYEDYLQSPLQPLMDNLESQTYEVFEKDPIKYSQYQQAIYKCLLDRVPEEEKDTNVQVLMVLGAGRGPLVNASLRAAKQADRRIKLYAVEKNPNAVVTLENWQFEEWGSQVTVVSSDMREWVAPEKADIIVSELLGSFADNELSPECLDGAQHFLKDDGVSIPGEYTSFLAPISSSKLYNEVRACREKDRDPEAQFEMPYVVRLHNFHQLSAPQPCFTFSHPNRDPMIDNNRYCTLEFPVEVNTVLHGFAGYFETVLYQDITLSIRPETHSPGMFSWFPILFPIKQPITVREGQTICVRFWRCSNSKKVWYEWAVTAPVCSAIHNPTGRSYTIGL
T2 sequence (Q9BQA1 whole entry, further chain): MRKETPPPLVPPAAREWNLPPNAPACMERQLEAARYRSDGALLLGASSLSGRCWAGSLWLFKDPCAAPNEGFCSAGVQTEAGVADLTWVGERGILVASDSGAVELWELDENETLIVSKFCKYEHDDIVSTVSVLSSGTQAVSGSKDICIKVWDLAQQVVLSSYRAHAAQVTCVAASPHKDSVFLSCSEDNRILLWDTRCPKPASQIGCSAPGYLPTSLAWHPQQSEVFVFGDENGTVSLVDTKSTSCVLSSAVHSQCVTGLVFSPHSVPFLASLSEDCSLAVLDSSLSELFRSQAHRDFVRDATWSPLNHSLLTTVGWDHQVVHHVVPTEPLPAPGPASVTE
Procedure, shortened: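 PRMT5–MEP50 complex at 5.0 nM in assay; recombinant human histone H2A as substrate. Read-out is the decrease in SAM→SAH conversion, measured by RapidFire high-throughput mass spectrometry. IC50 reported as mean of n ≥ 2.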

[3] = molecular target: T1, PRMT5/MEP50 complex (Homo sapiens); assay: as §1, with “Non-competitive” for “Competitive”, “using” for “using varying concentrations of”, “and varying concentrations of” for “and”
[4] = molecular target: Protein arginine N-methyltransferase 5 (Homo sapiens, UniProt O14744); assay: Inhibition of PRMT5 in human A549 cells assessed as reduction in arginine dimethylation of SmD1/3 after 48 hrs by Hoechst Stain/ CellMask Deep Red Stain based immunohistochemistry method; type: cell-based
Chain of Protein arginine N-methyltransferase 5 (O14744 whole entry): as the sequence (O14744 whole entry) above
Procedure, shortened: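 A549 cells treated with compound for 48 h (2 days). Symmetric arginine dimethylation of SmD1/3 measured by immunofluorescence microscopy as the nuclear/cytoplasmic intensity ratio, normalized to DMSO control. Concentration–response curves; mean ± SE of at least three replicates (n ≥ 3).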

[5] = system: A549; assay: Cytotoxicity against human A549 cells assessed as cell viability up to 10 uM incubated for 48 hrs by Hoechst staining based fluorescence microscopic analysis; details: a549, 48 h
[6] = molecular target: Histone-arginine methyltransferase CARM1 (Homo sapiens) (UniProt Q86X55); assay: Inhibition of recombinant human FLAG-tagged PRMT4 (2 to end residues) expressed in FreeStyle HEK293-F cells using histone H3 as substrate at 10 uM by radiometric HotSpot assay relative to control
Chain of Histone-arginine methyltransferase CARM1 (Homo sapiens) (Q86X55 whole entry): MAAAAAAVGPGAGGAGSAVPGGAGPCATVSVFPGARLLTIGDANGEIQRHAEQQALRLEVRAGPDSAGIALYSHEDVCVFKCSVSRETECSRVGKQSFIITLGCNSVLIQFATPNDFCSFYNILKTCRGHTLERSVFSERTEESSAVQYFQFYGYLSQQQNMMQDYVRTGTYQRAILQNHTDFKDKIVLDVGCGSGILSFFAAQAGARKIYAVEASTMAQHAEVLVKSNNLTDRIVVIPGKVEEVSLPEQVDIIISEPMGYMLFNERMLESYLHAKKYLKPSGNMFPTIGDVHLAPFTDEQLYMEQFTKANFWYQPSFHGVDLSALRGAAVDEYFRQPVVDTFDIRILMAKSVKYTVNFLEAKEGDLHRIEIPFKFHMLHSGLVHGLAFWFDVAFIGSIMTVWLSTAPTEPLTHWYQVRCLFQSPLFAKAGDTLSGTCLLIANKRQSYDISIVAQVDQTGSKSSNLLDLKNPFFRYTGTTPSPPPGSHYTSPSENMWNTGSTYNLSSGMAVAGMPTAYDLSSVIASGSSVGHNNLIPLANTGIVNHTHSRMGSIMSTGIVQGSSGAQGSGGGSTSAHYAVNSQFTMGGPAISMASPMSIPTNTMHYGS
Procedure, shortened: (§2)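 Selectivity panel of 21 purified recombinant human arginine and lysine methyltransferases. Compound tested at a single 10 μM concentration; percent inhibition of each enzyme reported.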

[7] = molecular target: Histone-lysine N-methyltransferase SUV39H1 (Homo sapiens) (UniProt O43463); assay: Inhibition of recombinant human N-terminal fusion protein tagged and C-terminal His-tagged SUV39H1 (44 to 412 residues) expressed in Escherichia coli using nucleosome as substrate at 10 uM by radiometric HotSpot assay relative to control; procedure, shortened: as §2
[8] = molecular target: T1, PRMT5/MEP50 complex (Homo sapiens); assay: Inhibition of recombinat human N-terminal Flag-tagged PRMT5 (2 to 637 residues)/ N-terminal His-tagged MEP50 (2 to 342 residues) (unknown origin) expressed in baculovirus infected Sf9 cells using recombinant human histone H2A (1 to 130 residues) as substrate at 10 uM by radiometric HotSpot assay relative to control; procedure, shortened: as §2
[9] = molecular target: N-lysine methyltransferase SMYD2 (Homo sapiens) (UniProt Q9NRG4); assay: Inhibition of recombinant human N-terminal His-tagged SMYD2 (2 to 433 residues) expressed in Escherichia coli using histone H4 as substrate at 10 uM by radiometric HotSpot assay relative to control; procedure, shortened: as §2
Chain of N-lysine methyltransferase SMYD2 (Homo sapiens) (Q9NRG4 whole entry, the tested form may be a part): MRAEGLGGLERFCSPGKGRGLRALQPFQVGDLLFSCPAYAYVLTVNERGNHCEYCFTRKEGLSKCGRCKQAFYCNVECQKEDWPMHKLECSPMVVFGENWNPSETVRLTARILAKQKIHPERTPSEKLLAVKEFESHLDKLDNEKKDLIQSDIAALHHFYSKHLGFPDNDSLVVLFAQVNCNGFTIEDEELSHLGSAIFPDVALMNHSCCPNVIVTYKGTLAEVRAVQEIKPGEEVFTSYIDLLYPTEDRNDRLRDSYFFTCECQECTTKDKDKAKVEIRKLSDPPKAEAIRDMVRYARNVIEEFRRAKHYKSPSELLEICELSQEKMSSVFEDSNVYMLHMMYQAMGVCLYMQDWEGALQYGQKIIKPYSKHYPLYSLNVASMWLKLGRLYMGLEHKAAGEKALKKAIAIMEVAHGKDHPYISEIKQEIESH

[10] = organism: Homo sapiens; assay: Inhibition of recombinant human N-terminal His-tagged EZH2 (2 to 746)/human recombinant AEBP2 (2 to 517)/human recombinant EED (2 to 441)/human recombinant RbAp48 (2 to 425)/human recombinant SUZ12 (2 to 739) expressed in baculovirus infected insect cells using core histone as substrate at 10 uM by radiometric HotSpot assay relative to control; procedure, shortened: as §2
[11] = molecular target: Histone-lysine N-methyltransferase KMT5B (Homo sapiens) (UniProt Q4FZB7); assay: Inhibition of recombinant human N-terminal GST-tagged SUV420H1 (2 to 393 residues ) expressed in baculovirus infected Sf9 cells using core histone as substrate at 10 uM by radiometric HotSpot assay relative to control; procedure, shortened: as §2
[12] = molecular target: Protein arginine N-methyltransferase 7 (Homo sapiens) (UniProt Q9NVM4); assay: Inhibition of recombinant human N-terminal His-tagged full length PRMT7 (2 to 692 residues) expressed in baculovirus system using GST-GAR as substrate at 10 uM by radiometric HotSpot assay relative to control; procedure, shortened: as §2
[13] = molecular target: Histone-lysine N-methyltransferase 2D (Homo sapiens) (UniProt O14686); assay: Inhibition of recombinant human N- terminal His-tagged MLL2 (5319 to 5537 residues) expressed in Escherichia coli using core histone as substrate at 10 uM by radiometric HotSpot assay relative to control; procedure, shortened: as §2
[14] = molecular target: Histone-lysine N-methyltransferase SETD2 (Homo sapiens) (UniProt Q9BYW2); assay: Inhibition of recombinant human N-terminal GST-tagged SETD2 (1433 to 1711 residues) expressed in Escherichia coli using nucleosome as substrate at 10 uM by radiometric HotSpot assay relative to control; procedure, shortened: as §2
Chain of Histone-lysine N-methyltransferase SETD2 (Homo sapiens) (Q9BYW2 whole entry, the tested form may be a part): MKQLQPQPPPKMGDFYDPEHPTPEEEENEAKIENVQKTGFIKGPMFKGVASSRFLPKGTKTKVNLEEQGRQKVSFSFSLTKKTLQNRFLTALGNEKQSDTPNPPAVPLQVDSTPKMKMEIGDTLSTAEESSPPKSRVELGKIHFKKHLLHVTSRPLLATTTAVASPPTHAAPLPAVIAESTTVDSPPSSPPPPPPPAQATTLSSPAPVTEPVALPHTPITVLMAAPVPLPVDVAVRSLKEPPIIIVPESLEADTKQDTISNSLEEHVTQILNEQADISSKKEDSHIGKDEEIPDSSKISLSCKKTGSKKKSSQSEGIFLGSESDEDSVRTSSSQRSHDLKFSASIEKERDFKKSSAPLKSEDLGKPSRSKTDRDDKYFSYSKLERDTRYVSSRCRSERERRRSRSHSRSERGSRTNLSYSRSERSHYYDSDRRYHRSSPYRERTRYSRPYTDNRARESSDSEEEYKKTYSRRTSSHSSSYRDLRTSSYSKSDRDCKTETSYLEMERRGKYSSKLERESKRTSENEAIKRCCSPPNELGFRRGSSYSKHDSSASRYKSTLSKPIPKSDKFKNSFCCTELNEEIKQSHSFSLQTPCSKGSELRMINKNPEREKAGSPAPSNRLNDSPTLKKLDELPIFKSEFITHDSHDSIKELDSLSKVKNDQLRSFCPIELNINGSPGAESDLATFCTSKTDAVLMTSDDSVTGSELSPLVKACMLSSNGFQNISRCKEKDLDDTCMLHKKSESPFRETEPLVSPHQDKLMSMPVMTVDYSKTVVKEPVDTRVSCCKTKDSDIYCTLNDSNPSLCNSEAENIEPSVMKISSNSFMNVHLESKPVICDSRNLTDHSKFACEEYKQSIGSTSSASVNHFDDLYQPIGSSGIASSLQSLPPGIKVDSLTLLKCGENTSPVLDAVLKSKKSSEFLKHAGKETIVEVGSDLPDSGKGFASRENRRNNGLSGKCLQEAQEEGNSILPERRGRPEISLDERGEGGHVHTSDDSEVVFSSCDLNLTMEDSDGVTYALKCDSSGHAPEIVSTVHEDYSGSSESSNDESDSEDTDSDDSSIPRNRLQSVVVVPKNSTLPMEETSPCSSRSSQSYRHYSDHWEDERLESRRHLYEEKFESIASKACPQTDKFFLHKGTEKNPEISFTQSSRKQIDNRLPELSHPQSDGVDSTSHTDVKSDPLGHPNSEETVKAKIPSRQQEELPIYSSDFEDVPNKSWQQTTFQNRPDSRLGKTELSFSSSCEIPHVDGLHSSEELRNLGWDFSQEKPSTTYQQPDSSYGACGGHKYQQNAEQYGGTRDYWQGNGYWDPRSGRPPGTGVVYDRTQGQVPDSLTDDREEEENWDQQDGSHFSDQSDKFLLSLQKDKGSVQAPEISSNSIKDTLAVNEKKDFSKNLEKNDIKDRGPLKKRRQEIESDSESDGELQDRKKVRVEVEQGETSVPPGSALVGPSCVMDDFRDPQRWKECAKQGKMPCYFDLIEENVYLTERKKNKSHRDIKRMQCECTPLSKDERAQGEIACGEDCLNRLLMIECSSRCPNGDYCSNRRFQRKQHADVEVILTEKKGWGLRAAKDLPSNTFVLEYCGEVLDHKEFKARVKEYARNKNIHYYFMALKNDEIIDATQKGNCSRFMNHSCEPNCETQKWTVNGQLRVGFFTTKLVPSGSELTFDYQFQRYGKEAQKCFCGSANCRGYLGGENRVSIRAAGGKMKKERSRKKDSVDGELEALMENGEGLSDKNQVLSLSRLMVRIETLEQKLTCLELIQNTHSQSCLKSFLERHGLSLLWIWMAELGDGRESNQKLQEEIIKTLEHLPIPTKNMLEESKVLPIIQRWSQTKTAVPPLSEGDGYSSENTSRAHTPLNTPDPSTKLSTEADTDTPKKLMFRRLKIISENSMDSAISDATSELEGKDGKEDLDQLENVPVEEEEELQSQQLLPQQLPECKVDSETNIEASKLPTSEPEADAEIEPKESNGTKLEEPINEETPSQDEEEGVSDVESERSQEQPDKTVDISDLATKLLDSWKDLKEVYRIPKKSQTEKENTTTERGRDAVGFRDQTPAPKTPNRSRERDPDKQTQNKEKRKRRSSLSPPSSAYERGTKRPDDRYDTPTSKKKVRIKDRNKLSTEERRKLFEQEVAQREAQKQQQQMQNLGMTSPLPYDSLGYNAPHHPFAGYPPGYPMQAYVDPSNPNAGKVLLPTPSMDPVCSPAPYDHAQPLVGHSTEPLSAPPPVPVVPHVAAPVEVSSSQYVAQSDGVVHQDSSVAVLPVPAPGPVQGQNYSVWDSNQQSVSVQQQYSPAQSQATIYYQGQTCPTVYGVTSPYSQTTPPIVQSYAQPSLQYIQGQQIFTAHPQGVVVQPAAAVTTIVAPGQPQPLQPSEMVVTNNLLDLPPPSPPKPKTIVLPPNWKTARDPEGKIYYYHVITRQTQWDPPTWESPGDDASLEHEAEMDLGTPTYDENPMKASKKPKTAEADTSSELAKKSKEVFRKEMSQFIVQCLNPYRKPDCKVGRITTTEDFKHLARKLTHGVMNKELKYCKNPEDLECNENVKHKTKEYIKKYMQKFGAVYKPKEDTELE

[15] = molecular target: Protein arginine N-methyltransferase 3 (Homo sapiens) (UniProt O60678); assay: Inhibition of recombinant human His-tagged PRMT3 (2 to end residues) expressed in Escherichia coli using histone H4 as substrate at 10 uM by radiometric HotSpot assay relative to control; procedure, shortened: as §2
[16] = molecular target: Histone-lysine N-methyltransferase SUV39H2 (Homo sapiens) (UniProt Q9H5I1); assay: Inhibition of recombinant human C-terminal His-tagged SUV39H2 (48 to 410 residues) expressed in Escherichia coli using nucleosome as substrate at 10 uM by radiometric HotSpot assay relative to control; procedure, shortened: as §2
[17] = molecular target: N-lysine methyltransferase KMT5A (Homo sapiens) (UniProt Q9NQR1); assay: Inhibition of recombinant human GST-tagged SETD8 (195 to 352 residues) expressed in Escherichia coli using nucleosome as substrate at 10 uM by radiometric HotSpot assay relative to control; procedure, shortened: as §2
[18] = molecular target: Protein arginine N-methyltransferase 8 (Homo sapiens) (UniProt Q9NR22); assay: Inhibition of recombinant human N-terminal and C-terminal His-tagged PRMT8 (61 to 394 residues) expressed in Escherichia coli using histone H4 as substrate at 10 uM by radiometric HotSpot assay relative to control; procedure, shortened: as §2
[19] = molecular target: Histone-lysine N-methyltransferase EHMT2 (Homo sapiens) (UniProt Q96KQ7); assay: Inhibition of N-terminal GST-fused recombinant human EHMT2 (786 to 1210 residues) expressed in Escherichia coli using histone H3 (1 to 21) as substrate at 10 uM by radiometric HotSpot assay relative to control; procedure, shortened: as §2
[20] = molecular target: Histone-lysine N-methyltransferase, H3 lysine-36 specific (Homo sapiens) (UniProt Q96L73); assay: Inhibition of N-terminal His-tagged recombinant human NSD1 (1538 to 2696 residues) expressed in baculovirus infected insect cells using nucleosome as substrate […] uM by radiometric HotSpot assay relative to control; procedure, shortened: as §2
[21] = organism: Homo sapiens; assay: Inhibition of recombinant human N-terminal His-tagged MLL1 (3745 to 3969 residues)/human WDR5 (22 to 334)/human RbBP5 (1 to 538)/human Ash2L (2 to 534)/human DPY30 (1 to 99) expressed in Escherichia coli using nucleosome as substrate at 10 uM by radiometric HotSpot assay relative to control; procedure, shortened: as §2
[22] = molecular target: Histone-lysine N-methyltransferase SETD1B (Homo sapiens) (UniProt Q9UPS6); assay: Inhibition of recombinant human N- terminal GST-tagged SET1B (1629 to 1923 residues) expressed in Escherichia coli using core histone as substrate at 10 uM by radiometric HotSpot assay relative to control; procedure, shortened: as §2
[23] = molecular target: Histone-lysine N-methyltransferase PRDM9 (Homo sapiens) (UniProt Q9NQV7); assay: Inhibition of recombinant human N-terminal GST-tagged PRDM9 (2 to 414 residues) expressed in baculovirus infected Sf9 cells using histone H3 as substrate at 10 uM by radiometric HotSpot assay relative to control; procedure, shortened: as §2
[24] = molecular target: Histone-lysine N-methyltransferase, H3 lysine-79 specific (Homo sapiens) (UniProt Q8TEK3); assay: Inhibition of recombinant human N-terminal GST-tagged DOT1L (1 to 416 residues) expressed in Escherichia coli using nucleosome as substrate at 10 uM by radiometric HotSpot assay relative to control; procedure, shortened: as §2
[25] = molecular target: Histone-lysine N-methyltransferase SETD7 (Homo sapiens) (UniProt Q8WTS6); assay: Inhibition of recombinant human full length C-terminal His-tagged SETD7 expressed in Escherichia coli using core histone as substrate at 10 uM by radiometric HotSpot assay relative to control; procedure, shortened: as §2
[26] = molecular target: Protein arginine N-methyltransferase 6 (Homo sapiens) (UniProt Q96LA8); assay: Inhibition of recombinant human His-tagged PRMT6 (2 to end residues) expressed in Escherichia coli using histone H3 as substrate at 10 uM by radiometric HotSpot assay relative to control; procedure, shortened: as §2
[27] = molecular target: Protein arginine N-methyltransferase 1 (Homo sapiens) (UniProt Q99873); assay: Inhibition of recombinant human GST-tagged PRMT1 (2 to end residues) expressed in Escherichia coli using histone H4 as substrate at 10 uM by radiometric HotSpot assay relative to control; procedure, shortened: as §2
Chain of Protein arginine N-methyltransferase 1 (Homo sapiens) (Q99873 whole entry, looked up, the tested form may be a part): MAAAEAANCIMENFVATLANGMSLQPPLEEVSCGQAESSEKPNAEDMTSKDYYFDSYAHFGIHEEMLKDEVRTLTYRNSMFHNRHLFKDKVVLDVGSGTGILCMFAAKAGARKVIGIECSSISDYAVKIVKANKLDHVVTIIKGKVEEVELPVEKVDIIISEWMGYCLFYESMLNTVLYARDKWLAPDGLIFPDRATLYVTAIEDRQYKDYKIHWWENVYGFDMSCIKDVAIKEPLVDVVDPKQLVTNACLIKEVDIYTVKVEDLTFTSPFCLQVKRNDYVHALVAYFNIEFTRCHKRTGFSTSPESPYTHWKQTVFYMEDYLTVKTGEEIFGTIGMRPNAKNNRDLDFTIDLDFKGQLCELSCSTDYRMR

[28] = molecular target: T2, PRMT5/MEP50 complex; assay: Binding affinity to N-terminal FLAG-tagged human PRMT5 (1 to 637 residues)/N-terminal thrombin His-tagged MEP50 (2 to 342 residues) expressed in baculovirus infected Sf21 cells by streptavidin coated sensor chip based surface plasmon resonance analysis

- inhibition [1]: Active
- IC50 [2]: 9.5 nM
- inhibition [3]: Active
- IC50 [4]: 58 nM
SMILES: Nc1ncnc2c1ccn2[C@@H]1O[C@H](CN2CCCC23CCNCC3)[C@@H](O)[C@H]1O

- IC50 [2]: 340 nM
SMILES: NCC[C@H]1CCCN1C[C@H]1O[C@@H](n2cnc3c(N)ncnc32)[C@H](O)[C@@H]1O

- IC50 [2]: 83 nM
- IC50 [4]: 2400 nM
SMILES: NCC[C@@H]1CCCN1C[C@H]1O[C@@H](n2cnc3c(N)ncnc32)[C@H](O)[C@@H]1O

- IC50 [2]: 76000 nM
- IC50 [4]: > 10000 nM
SMILES: Nc1ncnc2c1ncn2[C@@H]1O[C@H](CN2CCCC2)[C@@H](O)[C@H]1O

- IC50 [2]: 52 nM
- IC50 [4]: 2300 nM
SMILES: Nc1ncnc2c1ncn2[C@@H]1O[C@H](CN2CCCC23CCNCC3)[C@@H](O)[C@H]1O
- Activity [5]: Non-Toxic

- IC50 [2]: 2700 nM
SMILES: Nc1ncnc2c1ncn2[C@@H]1O[C@H](CN2CCCC23CCNC3)[C@@H](O)[C@H]1O (stereo in doubt; 3b)

- IC50 [2]: > 10000 nM
SMILES: CC(=O)N1CCC2(CCCN2C[C@H]2O[C@@H](n3cnc4c(N)ncnc43)[C@H](O)[C@@H]2O)CC1

- IC50 [2]: 370 nM
SMILES: Nc1ncnc2c1ncn2[C@@H]1O[C@H](CN2CCC23CCNCC3)[C@@H](O)[C@H]1O

- IC50 [2]: 740 nM
SMILES: Nc1ncnc2c1ncn2[C@@H]1O[C@H](CN2CCCC23CNC3)[C@@H](O)[C@H]1O

- inhibition [6]: < 25%
- inhibition [7]: < 25%
- inhibition [8]: > 90%
- inhibition [9]: < 25%
- inhibition [11]: < 25%
- inhibition [1]: Active
- IC50 [2]: 48 nM
- inhibition [12]: < 25%
- inhibition [13]: < 25%
- inhibition [14]: < 25%
- inhibition [15]: < 25%
- inhibition [16]: < 25%
- inhibition [3]: Active
- inhibition [17]: < 25%
- inhibition [18]: < 25%
- inhibition [19]: < 25%
- inhibition [20]: < 25%
- IC50 [4]: 200 nM
- inhibition [21]: < 25%
- inhibition [22]: < 25%
- inhibition [23]: < 25%
- inhibition [24]: < 25%
- inhibition [25]: < 25%
- inhibition [26]: < 25%
- inhibition [27]: < 25%
- Kd [28]: 7.6 nM
SMILES: CN1CCC2(CCCN2C[C@H]2O[C@@H](n3ccc4c(N)ncnc43)[C@H](O)[C@@H]2O)CC1
- inhibition [10]: < 25%

- IC50 [2]: 530 nM
SMILES: Nc1ncnc2c1ncn2[C@@H]1O[C@H](CN2CCCC3(CNC3)C2)[C@@H](O)[C@H]1O

- IC50 [2]: > 10000 nM
SMILES: Nc1ncnc2c1ncn2[C@@H]1O[C@H](CN2CCC(N)CC2)[C@@H](O)[C@H]1O

- IC50 [2]: 5100 nM
SMILES: Nc1ncnc2c1ncn2[C@@H]1O[C@H](CN2CCC23CNC3)[C@@H](O)[C@H]1O

- IC50 [2]: > 10000 nM
SMILES: Nc1ncnc2c1ncn2[C@@H]1O[C@H](CN2CCC3(CCNCC3)CC2)[C@@H](O)[C@H]1O

- IC50 [2]: 5400 nM
SMILES: Nc1ncnc2c1ncn2[C@@H]1O[C@H](CN2CCC3(CCNCC3)C2)[C@@H](O)[C@H]1O

- IC50 [2]: 3300 nM
SMILES: Nc1ncnc2c1ncn2[C@@H]1O[C@H](CN2CCCC23CCNC3)[C@@H](O)[C@H]1O (stereo in doubt; 3a)

- IC50 [2]: > 10000 nM
SMILES: Nc1ncnc2c1ncn2[C@@H]1O[C@H](CN2CCCC23CCCCC3)[C@@H](O)[C@H]1O

- IC50 [2]: > 10000 nM
SMILES: Nc1ncnc2c1ncn2[C@@H]1O[C@H](CN2CCC3(CCNC3)CC2)[C@@H](O)[C@H]1O
